HSF1 activator: increases HSF-1 driven luciferase reporter signal. NIH3T3-HGL HSF-1 luciferase reporter, MG132, 8 h; 100% = twice DMSO control signal. activation, % at 9 µM. actives 1.7% (n = 300,000). AID 504408;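 active = mean replicate activation of at least 50% with a set share of replicates each reaching 50%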;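 note: 0% = median of the neutral control wells and 100% = twice that signal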
HSP90 refold inh: blocks HSP90-mediated luciferase refolding in reticulocyte lysate | inhibition, % at 5.6 µM | Rabbit reticulocyte lysate, luciferase refolding luminescence, 3 h | actives 0.91% (n = 290,000);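 active = inhibition above the screen-wide mean plus 3 SD, computed separately per campaign, cut at about 16% in these data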;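 note: 0% = DMSO wells and 100% = 60 µM geldanamycin wells; inhibitors lower the luminescence because luciferase stays unfolded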
HCV NS3 hel inh: blocks Hepatitis C virus NS3 helicase unwinding. NS3 helicase DNA unwinding, Cy5 molecular beacon fluorescence. inhibition, % at 10.9 µM. actives 0.56% (n = 290,000);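 active = inhibition above the mean of all tested compounds plus 3 SD, set per campaign, cut at about 35% in these data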;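 note: 0% = DMSO wells and 100% = thioflavine S control wells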
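Control set: DMSO versus 110 µM thioflavine S; Material: NS3 helicase fragment of HCV; Measured by: Cy5 fluorescence at 0 and 60 min, beacon hairpin quenching; Read-out basis: percent inhibition from t60/t0 fluorescence ratio; Times: reaction time 60 min, 25 °C; Repeats: single replicate; Compound dosing: single dose, 10.9 µM nominal final, DMSO 0.8% final.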
Hep lipid drop: modulators of hepatic lipid droplet formation | AML12 mouse hepatocytes, oleate lipid droplets, BODIPY imaging | inhibition, % at 6.5 µM | actives 0.4% (n = 240,000);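 active = lipid droplet intensity inhibited by at least 50%, with more than 500 cells counted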
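Test system: AML12 hepatocytes (mouse); reagent: oleate loading, 100 µM; dosing: one dose, 6.5 µM compound; incubation: overnight exposure; signal: fluorescence imaging, 20x objective, two fields per well; read-out basis: % inhibition of corrected integrated BODIPY droplet signal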
HSF1 inh: HSF1 inhibition; NIH3T3-HGL HSE-luciferase, MG132-induced, luminescence 8 h; hits give low values; actives 0.77% (n = 300,000); activity change, negative = inhibition, % at 7.5 µM (by protocol);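 active = more than half of replicate wells show activity change below -50%, luminescence cut by over half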;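 note: luciferase reports HSF-1 transcriptional activity via heat shock element; 0% = median of DMSO wells and -100% = zero luminescence signal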
Lipid drop inh: confirmation of inhibitors of hepatic lipid droplet formation | AML12 mouse hepatocytes, BODIPY lipid droplet imaging; droplets induced with 100 µM oleic acid | actives 65% (n = 870) | AID 463183 | shares compounds with Hep lipid drop | inhibition, % at 5.2 µM;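 active = inhibition of lipid droplet metric at least 50%, with more than 300 cells in each of four replicates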;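 note: plate controls were DMSO with oleic acid for no effect and 5 µM Triacsin-C for full effect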
AML12 tox img: AML12 hepatocyte cytotoxicity (counter-screen) | shares compounds with Hep lipid drop | AML12 mouse hepatocytes, DAPI nuclear morphology cytotoxicity imaging; hits give high values; cells fed 100 µM oleate overnight | z-score at 5 µM | actives 3% (n = 870); in the data active = z-score above about 6.3;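 note: compound exposure lasted overnight at 37 °C before fixation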
AML12 tox conf: confirmation of cytotoxicity in AML12 mouse hepatocytes | shares compounds with Hep lipid drop | AML12 mouse hepatocyte viability, ATP luminescence; cells loaded with 100 µM oleic acid | 530 tested, under 10 active | cytotoxicity, % at 50 µM;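 active = cytotoxicity above 50% in each of four replicates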;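 note: compound exposure lasted overnight at 37 °C before the ATP read; 0% = DMSO-treated cells and 100% = wells with no cells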
An asterisk follows results filed as active. A selection: hits, their analogues and other compounds. The true share with any hit is near 3.8%.

How did O=C(COC(=O)c1cc(=O)[nH]c2ccccc12)Nc1ccc(Cl)cn1 do in these assays?
HSF1 activator: -6; HSF1 inh: -4

How did CC(C)(Oc1ccc(Cl)cc1)C(=O)Nc1ccc2oc(=O)ccc2c1 do in these assays?
HSF1 activator: -7; HSP90 refold inh: 3; HCV NS3 hel inh: 3; Hep lipid drop: -20; HSF1 inh: 7

What do the screens show for `COc1cc([C@@H]2C[C@H]3CN(c4ccccc4)C(=O)[C@]34CCCN24)cc(OC)c1OC`?
HSF1 activator: 10; HSP90 refold inh: -4; HCV NS3 hel inh: -4; Hep lipid drop: 3; HSF1 inh: -3

How did COc1cccc(/C=N/NC(=O)c2ccc(-c3ccccc3)cc2)c1O do in these assays?
HSF1 activator: 9; HSP90 refold inh: -1; HCV NS3 hel inh: 0; Hep lipid drop: -5; HSF1 inh: 9

Results for CC1CN(c2ccc(NC(=S)NNCCC#N)cc2)CC(C)O1 (centres undefined) ?
HSF1 activator: -5; HSP90 refold inh: -2; HCV NS3 hel inh: -8; HSF1 inh: -3

What do the screens show for `CCOc1ccccc1NC(=S)N1CCN(c2ccccc2F)CC1`?
HSF1 activator: 24; HSP90 refold inh: 11; HCV NS3 hel inh: -10; HSF1 inh: 11

Results for CCOc1ccc(CCNC(=O)COC(=O)/C=C/c2ccc(C)o2)cc1OCC ?
HSF1 activator: 6; HSP90 refold inh: -1; HCV NS3 hel inh: 5; Hep lipid drop: 59*; HSF1 inh: -1; Lipid drop inh: 91*; AML12 tox img: -0.68; AML12 tox conf: 10

What do the screens show for `CCC(C)C(=O)N1c2ccccc2C(=C2SC(C(=O)OC)=C(C(=O)OC)S2)C(=S)C1(C)C` (centres undefined)?
HSF1 activator: 10; HSP90 refold inh: 0; HCV NS3 hel inh: 8; Hep lipid drop: 67*; HSF1 inh: 17; Lipid drop inh: 112*; AML12 tox img: 0.24; AML12 tox conf: 6

What do the screens show for `Cn1nc(C(F)(F)F)c(-c2cccc(C(F)(F)F)c2)c1NC(=O)Nc1ccc(F)cc1`?
HSF1 activator: 4; HSP90 refold inh: -1; HCV NS3 hel inh: 4; Hep lipid drop: 69*; HSF1 inh: 2; Lipid drop inh: 90*; AML12 tox img: -0.64; AML12 tox conf: 0

What do the screens show for `CCc1cc(C(=O)N2CCc3c([nH]c4ccccc34)C2c2ccc(OC)cc2F)no1` (centres undefined)?
HSF1 activator: 10; HSP90 refold inh: 6; HCV NS3 hel inh: 5; Hep lipid drop: 69*; HSF1 inh: 10; Lipid drop inh: 81*; AML12 tox img: 0.77; AML12 tox conf: -20

How did O=C(Nc1cccc([N+](=O)[O-])c1)c1ccccc1 do in these assays?
HSF1 activator: 11; HSP90 refold inh: 0; HCV NS3 hel inh: 10; Hep lipid drop: -26; HSF1 inh: -5

Results for CC(=O)Nc1ccc(C(=O)OCc2ccccc2Cl)cc1 ?
HSF1 activator: 21; HSP90 refold inh: 3; HCV NS3 hel inh: -10; Hep lipid drop: -13; HSF1 inh: 13

What do the screens show for `CCCCC(=O)Nc1ccc2c(c1)oc1ccccc12`?
HSF1 activator: 37; HSP90 refold inh: -2; HCV NS3 hel inh: -3; Hep lipid drop: 5; HSF1 inh: 28

Results for COc1ccc(Cl)cc1NC(=O)c1ccc2c(SCC(=O)O)c3c(nc2c1)CCCC3 ?
HSF1 activator: 29; HSP90 refold inh: 1; HCV NS3 hel inh: 3; Hep lipid drop: -21; HSF1 inh: 15

What do the screens show for `CCOC(=O)c1cc2sccc2n1CC(=O)N1CCCc2ccccc21`?
HSF1 activator: 15; HSP90 refold inh: 6; HCV NS3 hel inh: -12; Hep lipid drop: -7; HSF1 inh: 7

How did COc1ccc(C(C(=O)NC2CCCC2)N(CCC(C)C)C(=O)CCC(=O)Nc2cc(C)on2)cc1 (centres undefined) do in these assays?
HSF1 activator: 37; HSP90 refold inh: 2; HCV NS3 hel inh: 13; Hep lipid drop: 62*; HSF1 inh: 1; Lipid drop inh: 81*; AML12 tox img: -0.13; AML12 tox conf: 5

Results for COc1cc2c(cc1NC(=S)NC(=O)c1c(OC)cccc1OC)oc1ccccc12 ?
HSF1 activator: 31; HSP90 refold inh: -5; HCV NS3 hel inh: 5; Hep lipid drop: 105*; HSF1 inh: 11; Lipid drop inh: 106*; AML12 tox img: 0.45; AML12 tox conf: 18

Results for CCCc1cc(N2CCCC2)n2nc(C)c(-c3ccccc3)c2n1 ?
HSF1 activator: -3; HSP90 refold inh: 0; HCV NS3 hel inh: 5; Hep lipid drop: 60*; HSF1 inh: -6; Lipid drop inh: 99*; AML12 tox img: 0.31; AML12 tox conf: -12

How did CN(C)c1ccc(NC2=C([N+](=O)[O-])CS(=O)(=O)C2)cc1 do in these assays?
HSF1 activator: -8; HSP90 refold inh: 3; HCV NS3 hel inh: 12; Hep lipid drop: 84*; HSF1 inh: -10; Lipid drop inh: 15; AML12 tox img: -0.0095

Results for O=C(N/N=C/c1cccc(OCc2ccccc2)c1)c1cccs1 ?
HSF1 activator: 44; HSP90 refold inh: -1; HCV NS3 hel inh: -8; HSF1 inh: 10

How did CS(=O)(=O)N(CC(=O)Nc1ccc2c(c1)OCO2)Cc1ccccc1 do in these assays?
HSF1 activator: -1; HSP90 refold inh: 4; HCV NS3 hel inh: 8; Hep lipid drop: 54*; HSF1 inh: 7; Lipid drop inh: 69; AML12 tox img: -0.96; AML12 tox conf: 7

How did Cc1ccc(CNC(=O)c2ccc(N3CCC4(CC3)CC(c3ccccc3)=NO4)c(N)c2)cc1 do in these assays?
HSF1 activator: -3; HSP90 refold inh: 0; HCV NS3 hel inh: -9; Hep lipid drop: 52*; HSF1 inh: -6; Lipid drop inh: 89*; AML12 tox img: -0.92; AML12 tox conf: 20

How did Nc1nc(-c2ccccc2)nn1S(=O)(=O)c1ccccc1 do in these assays?
HSF1 activator: 1; HSP90 refold inh: 0; HCV NS3 hel inh: -5; Hep lipid drop: 1; HSF1 inh: 0

How did Cc1cccc(NC(=O)c2cccc(OC(=S)N3CCOCC3)c2)c1 do in these assays?
HSF1 activator: -12; HSP90 refold inh: -3; HCV NS3 hel inh: -4; Hep lipid drop: 84*; HSF1 inh: 4; Lipid drop inh: 104*; AML12 tox img: 0.092; AML12 tox conf: 5

Bioassay records from PubChem BioAssay.
